In ChEMBL document CHEMBL5653631, “A Potent and Selective ULK1 Inhibitor Suppresses Autophagy and Sensitizes Cancer Cells to Nutrient Stress” (iScience, 2018):
Blank lines part the entries; values can stand above or below the compound they belong to.

Assays:
[1] = molecular target: Cyclin-dependent kinase 4 (Homo sapiens) (UniProt P11802); experiment: Inhibition of human recombinant CDK4 at 500 nM in presence of ATP by radiometric assay relative to control
[2] = molecular target: T1, MAP kinase-activated protein kinase 5 (Homo sapiens) (UniProt Q8IW41); experiment: Inhibition of human recombinant MAPKAPK5 at 500 nM in presence of ATP by radiometric assay relative to control
T1 sequence (whole entry): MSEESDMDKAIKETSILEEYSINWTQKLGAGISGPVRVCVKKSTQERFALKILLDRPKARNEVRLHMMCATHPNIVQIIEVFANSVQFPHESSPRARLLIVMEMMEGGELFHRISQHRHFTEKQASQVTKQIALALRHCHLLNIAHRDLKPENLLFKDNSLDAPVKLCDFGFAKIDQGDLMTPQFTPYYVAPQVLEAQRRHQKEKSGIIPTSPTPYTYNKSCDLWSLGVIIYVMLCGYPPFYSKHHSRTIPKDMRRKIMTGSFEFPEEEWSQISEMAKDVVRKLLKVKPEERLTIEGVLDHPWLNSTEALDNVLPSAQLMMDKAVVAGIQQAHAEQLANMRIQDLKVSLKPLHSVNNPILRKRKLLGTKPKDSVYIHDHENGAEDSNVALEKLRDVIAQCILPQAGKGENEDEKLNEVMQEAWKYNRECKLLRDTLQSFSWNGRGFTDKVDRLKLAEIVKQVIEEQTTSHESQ

[3] = molecular target: Protein-tyrosine kinase 6 (Homo sapiens) (UniProt Q13882); experiment: Inhibition of human recombinant BRK at 500 nM in presence of ATP by radiometric assay relative to control
Procedure, shortened: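 Part of a radiometric in vitro activity panel of 327 recombinant human kinases. Each kinase was tested in duplicate at one inhibitor concentration. Activity remaining was expressed as a percentage of the vehicle control, and percent inhibition was taken as 100 minus that value.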

[4] = molecular target: T2, Serine/threonine-protein kinase Nek1 (Homo sapiens) (UniProt Q96PY6); experiment: Inhibition of human recombinant NEK1 at 15 nM in presence of ATP by radiometric assay relative to control
T2 sequence (whole entry): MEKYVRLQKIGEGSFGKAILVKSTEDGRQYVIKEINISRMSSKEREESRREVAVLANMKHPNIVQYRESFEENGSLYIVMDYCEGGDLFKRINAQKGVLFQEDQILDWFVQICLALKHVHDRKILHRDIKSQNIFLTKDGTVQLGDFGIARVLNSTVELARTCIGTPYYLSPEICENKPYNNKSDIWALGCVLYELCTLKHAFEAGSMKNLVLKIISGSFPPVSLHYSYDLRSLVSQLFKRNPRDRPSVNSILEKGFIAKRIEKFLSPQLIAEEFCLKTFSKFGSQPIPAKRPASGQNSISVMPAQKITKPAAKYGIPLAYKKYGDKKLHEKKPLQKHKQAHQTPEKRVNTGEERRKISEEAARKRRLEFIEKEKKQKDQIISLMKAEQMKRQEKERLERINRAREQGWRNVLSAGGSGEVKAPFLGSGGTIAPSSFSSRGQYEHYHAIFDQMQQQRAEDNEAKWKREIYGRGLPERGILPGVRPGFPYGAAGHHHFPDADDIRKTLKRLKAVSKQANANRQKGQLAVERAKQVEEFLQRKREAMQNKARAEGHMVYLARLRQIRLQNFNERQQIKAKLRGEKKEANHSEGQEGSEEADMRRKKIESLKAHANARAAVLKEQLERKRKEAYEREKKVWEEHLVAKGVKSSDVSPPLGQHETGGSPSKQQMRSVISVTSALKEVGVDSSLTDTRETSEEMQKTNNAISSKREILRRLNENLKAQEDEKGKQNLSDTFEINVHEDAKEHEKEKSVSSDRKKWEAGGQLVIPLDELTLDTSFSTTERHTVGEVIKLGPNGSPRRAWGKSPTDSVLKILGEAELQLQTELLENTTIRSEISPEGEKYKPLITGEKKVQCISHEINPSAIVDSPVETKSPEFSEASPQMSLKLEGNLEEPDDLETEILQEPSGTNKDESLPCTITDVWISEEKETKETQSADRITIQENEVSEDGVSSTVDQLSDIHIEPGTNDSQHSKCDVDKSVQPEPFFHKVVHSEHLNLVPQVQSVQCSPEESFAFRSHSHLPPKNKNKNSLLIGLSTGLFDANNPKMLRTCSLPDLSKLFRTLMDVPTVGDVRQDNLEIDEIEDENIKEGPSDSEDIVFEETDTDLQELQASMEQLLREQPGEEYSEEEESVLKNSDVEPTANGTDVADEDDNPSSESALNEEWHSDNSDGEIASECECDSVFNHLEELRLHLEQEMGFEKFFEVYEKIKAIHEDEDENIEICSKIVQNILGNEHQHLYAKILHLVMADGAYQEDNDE

[5] = molecular target: Ephrin type-A receptor 4 (Homo sapiens) (UniProt P54764); experiment: Inhibition of human recombinant EphA4 at 40 nM in presence of ATP by radiometric assay relative to control
[6] = molecular target: T3, Mitogen-activated protein kinase kinase kinase kinase 2 (Homo sapiens) (UniProt Q12851); experiment: Inhibition of human recombinant GCK at 40 nM related to control ULK1
T3 sequence (whole entry): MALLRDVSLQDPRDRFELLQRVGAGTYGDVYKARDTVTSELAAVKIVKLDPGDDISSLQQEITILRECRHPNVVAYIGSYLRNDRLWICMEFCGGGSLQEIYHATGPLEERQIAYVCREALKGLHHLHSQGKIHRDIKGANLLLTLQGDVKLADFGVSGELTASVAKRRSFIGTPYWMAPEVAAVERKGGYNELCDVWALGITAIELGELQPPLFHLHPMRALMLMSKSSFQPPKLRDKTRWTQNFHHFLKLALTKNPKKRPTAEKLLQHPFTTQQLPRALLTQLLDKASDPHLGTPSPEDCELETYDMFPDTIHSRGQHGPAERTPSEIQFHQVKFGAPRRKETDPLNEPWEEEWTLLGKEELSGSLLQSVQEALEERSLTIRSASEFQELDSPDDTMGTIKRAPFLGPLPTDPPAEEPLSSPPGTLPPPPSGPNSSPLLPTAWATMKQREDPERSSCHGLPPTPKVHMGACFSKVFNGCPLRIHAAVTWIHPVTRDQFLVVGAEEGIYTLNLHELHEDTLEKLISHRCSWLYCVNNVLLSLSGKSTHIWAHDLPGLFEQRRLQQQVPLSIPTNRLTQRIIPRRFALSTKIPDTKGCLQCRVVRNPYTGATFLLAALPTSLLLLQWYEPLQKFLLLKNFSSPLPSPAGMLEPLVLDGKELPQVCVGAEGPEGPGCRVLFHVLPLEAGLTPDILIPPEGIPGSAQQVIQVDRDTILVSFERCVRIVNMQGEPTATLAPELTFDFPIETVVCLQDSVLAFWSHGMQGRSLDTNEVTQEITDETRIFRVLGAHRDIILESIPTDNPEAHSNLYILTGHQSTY

Chain of Protein-tyrosine kinase 6 (Homo sapiens) (Q13882 whole entry, looked up): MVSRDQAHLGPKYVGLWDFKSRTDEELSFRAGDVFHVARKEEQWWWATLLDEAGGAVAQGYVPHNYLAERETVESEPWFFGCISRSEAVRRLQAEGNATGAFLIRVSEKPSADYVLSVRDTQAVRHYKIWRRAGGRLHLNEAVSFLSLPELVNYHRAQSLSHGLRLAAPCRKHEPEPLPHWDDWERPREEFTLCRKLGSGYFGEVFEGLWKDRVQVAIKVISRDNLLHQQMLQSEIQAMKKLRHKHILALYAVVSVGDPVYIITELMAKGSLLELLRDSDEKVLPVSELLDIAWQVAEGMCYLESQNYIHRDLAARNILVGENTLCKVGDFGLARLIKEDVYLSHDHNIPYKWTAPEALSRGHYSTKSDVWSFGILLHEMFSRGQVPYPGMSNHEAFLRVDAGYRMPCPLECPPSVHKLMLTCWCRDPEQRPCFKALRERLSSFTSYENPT
Chain of Ephrin type-A receptor 4 (Homo sapiens) (P54764 whole entry): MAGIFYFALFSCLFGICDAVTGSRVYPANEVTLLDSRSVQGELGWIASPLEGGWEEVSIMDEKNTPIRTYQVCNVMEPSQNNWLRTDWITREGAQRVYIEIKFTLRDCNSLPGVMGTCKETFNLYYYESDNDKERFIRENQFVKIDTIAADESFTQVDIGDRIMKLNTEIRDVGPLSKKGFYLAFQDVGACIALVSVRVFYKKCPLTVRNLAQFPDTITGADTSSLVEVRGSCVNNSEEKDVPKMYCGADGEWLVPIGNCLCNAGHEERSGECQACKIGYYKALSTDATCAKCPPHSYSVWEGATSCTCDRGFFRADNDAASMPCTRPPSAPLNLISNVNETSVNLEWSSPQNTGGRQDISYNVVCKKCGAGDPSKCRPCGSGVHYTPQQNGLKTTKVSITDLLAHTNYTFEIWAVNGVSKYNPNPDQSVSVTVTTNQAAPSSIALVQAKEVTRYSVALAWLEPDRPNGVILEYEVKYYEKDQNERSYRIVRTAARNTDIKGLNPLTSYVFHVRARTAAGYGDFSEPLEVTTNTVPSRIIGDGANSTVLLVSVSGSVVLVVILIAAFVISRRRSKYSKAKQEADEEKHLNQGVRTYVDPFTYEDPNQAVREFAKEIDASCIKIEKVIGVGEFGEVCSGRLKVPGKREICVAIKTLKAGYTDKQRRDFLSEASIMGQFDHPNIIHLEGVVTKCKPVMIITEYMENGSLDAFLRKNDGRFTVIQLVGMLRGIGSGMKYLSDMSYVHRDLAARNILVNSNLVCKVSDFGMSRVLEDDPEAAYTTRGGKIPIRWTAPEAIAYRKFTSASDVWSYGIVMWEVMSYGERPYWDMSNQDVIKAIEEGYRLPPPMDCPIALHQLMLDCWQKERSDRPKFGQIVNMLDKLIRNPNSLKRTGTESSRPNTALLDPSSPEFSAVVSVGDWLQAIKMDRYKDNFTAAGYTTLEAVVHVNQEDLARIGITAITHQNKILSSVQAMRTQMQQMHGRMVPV
Chain of Cyclin-dependent kinase 4 (Homo sapiens) (P11802 whole entry): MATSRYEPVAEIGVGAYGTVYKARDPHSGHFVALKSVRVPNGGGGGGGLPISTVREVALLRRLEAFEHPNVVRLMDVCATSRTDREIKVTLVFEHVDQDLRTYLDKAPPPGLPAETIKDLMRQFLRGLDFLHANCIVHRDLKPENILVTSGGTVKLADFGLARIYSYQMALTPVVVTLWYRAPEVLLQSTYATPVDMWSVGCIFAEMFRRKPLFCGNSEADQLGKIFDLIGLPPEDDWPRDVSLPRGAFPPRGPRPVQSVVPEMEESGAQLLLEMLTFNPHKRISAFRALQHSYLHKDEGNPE

- inhibition [1]: 0%
- inhibition [2]: 0%
- inhibition [3]: 2%
Compound: CNC(=O)c1ccccc1Oc1nc(Nc2cc(OC)c(OC)c(OC)c2)ncc1Br

- inhibition [4]: 3%
Compound: CC(C)[C@H](NC(=O)c1cc(-c2cnn3cc(-c4ccc(OCCN5CCCCC5)cc4)cnc23)cs1)C(F)(F)F

- inhibition [5]: 0%
- fold change (FC) [6]: 0
Compound: O=C(N[C@@H](C1CC1)C(F)(F)F)c1cc(-c2cnn3cc(-c4ccc(F)cc4)cnc23)cs1
